What was measured:
[1] = system: sandwich‐cultured mouse (NMRI) hepatocytes; assay: Hepatobiliary disposition in sandwich-cultured mouse hepatocytes; type: in vitro ADME; conditions: 1 μmol/L, 10 min
[2] = system: sandwich‐cultured human hepatocytes; assay: Hepatobiliary disposition in sandwich-cultured human hepatocytes; type: in vitro ADME; conditions: 10 min
Summary of the method: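 Sandwich-cultured human hepatocytes from three donor liver preparations, cultured 6 days. [14C]-test compound was applied at 10 and 250 μmol/L, with [3H]-taurocholate as transporter-function control and LDH release as cytotoxicity check. Radioactivity was read by LSC. Accumulation is mean ± SD of triplicate wells. BEI, CLbiliary, intracellular concentration and Cic/Cec were derived.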

[3] = donor 1, 1 μmol/L, mean ± SD of triplicate wells
[4] = donor 2, 1 μmol/L, mean ± SD of triplicate wells
[5] = donor 3, 1 μmol/L, mean ± SD of triplicate wells
[6] = mean ± standard error of 3 donors, 1 μmol/L

C[C@H](CCC(=O)NCCS(=O)(=O)O)[C@H]1CC[C@H]2[C@@H]3[C@H](O)C[C@@H]4C[C@H](O)CC[C@]4(C)[C@H]3C[C@H](O)[C@]12C [TCA, taurocholate, reference compound]
BEI [1]: 30.5% | CLbiliary [1]: 66.8 mL/min/kg | Cellular accumulation ([1]; mean ± SD of triplicate wells): 150 ± 28 pmol/mg | Total accumulation ([1]; mean ± SD of triplicate wells): 215 ± 23 pmol/mg | BEI ([2]; donor 1, 1 μmol/L): 44.6% | CLbiliary ([2]; donor 1, 1 μmol/L): 7.16 mL/min/kg | Cellular accumulation [2, 3]: 30.7 ± 2.8 pmol/mg | Total accumulation [2, 3]: 55.3 ± 5.7 pmol/mg | BEI ([2]; donor 2, 1 μmol/L): 74.2% | CLbiliary ([2]; donor 2, 1 μmol/L): 19.3 mL/min/kg | Cellular accumulation [2, 4]: 23.2 ± 1.9 pmol/mg | Total accumulation [2, 4]: 89.7 ± 3.6 pmol/mg | BEI ([2]; donor 3, 1 μmol/L): 66.5% | CLbiliary ([2]; donor 3, 1 μmol/L): 31.0 mL/min/kg | Cellular accumulation [2, 5]: 53.9 ± 2.0 pmol/mg | Total accumulation [2, 5]: 161 ± 12 pmol/mg | BEI [2, 6]: 61.7 ± 8.9% | CLbiliary [2, 6]: 19.2 ± 6.9 mL/min/kg | Cellular accumulation [2, 6]: 35.9 ± 9.2 pmol/mg | Total accumulation [2, 6]: 102 ± 31 pmol/mg
